Converted amounts (≈) assume the structure as drawn. Each block holds one compound with its values, some of them ahead of it. The source made the active and inactive calls. No cut-off for these calls is given here.
Tests used:
[1] = target: T1, Thyroid hormone receptor beta (Rattus norvegicus) (UniProt P18113); assay: Binding affinity to the receptor was determined in vitro in isolated nuclei of rat liver relative to T3; assay type: tissue-based
T1 sequence (whole entry): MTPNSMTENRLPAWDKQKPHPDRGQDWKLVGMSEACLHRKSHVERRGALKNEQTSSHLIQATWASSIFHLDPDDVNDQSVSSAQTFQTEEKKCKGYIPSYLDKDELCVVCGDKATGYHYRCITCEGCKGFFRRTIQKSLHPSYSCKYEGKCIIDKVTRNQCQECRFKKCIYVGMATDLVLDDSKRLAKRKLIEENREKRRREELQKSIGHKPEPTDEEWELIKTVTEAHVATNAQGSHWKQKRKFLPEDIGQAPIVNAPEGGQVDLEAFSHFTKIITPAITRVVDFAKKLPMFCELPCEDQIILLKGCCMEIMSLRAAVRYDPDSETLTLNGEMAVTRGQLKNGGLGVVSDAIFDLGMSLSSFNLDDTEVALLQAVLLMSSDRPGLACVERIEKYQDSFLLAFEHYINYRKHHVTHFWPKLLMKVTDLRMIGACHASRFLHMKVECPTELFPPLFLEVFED

Rattus norvegicus [2] = assay: Potency for induction of GPDH (mitochondrial cytochrome C3-phosphoglycerate oxidoreductase) was measured 48 hours after single intramuscular injection relative to T3 in liver; assay type: functional
Rattus norvegicus [3] = assay: Potency for induction of GPDH (mitochondrial cytochrome C3-phosphoglycerate oxidoreductase) was measured 48 hr after single im injection relative to T3 in heart; I=inactive after 2 daily doses of 50 mg/kg; assay type: functional, organism-based; design: dose 50 mg/kg
Rattus norvegicus [4] = assay: Percent increase in oxygen consumption after seven daily doses of test compound given intramuscularly, with the concentration of compound at 10 mg/kg; assay type: functional; conditions: route intramuscular
Procedure, shortened: (§1)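 Euthyroid rats given seven daily doses, intramuscular or oral, by line; whole-body oxygen consumption measured as percent increase in metabolic rate.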

[5] = target: T1, Thyroid hormone receptor beta (Rattus norvegicus); assay: In vitro binding affinity to the receptor was determined in isolated nuclei of heart relative to T3; assay type: functional
Rattus norvegicus [6] = assay: Percent increase in oxygen consumption after seven daily doses of test compound given perorally, with value in braces indicating the concentration of compound at 5 mg/kg; assay type: functional; conditions: route oral; procedure, shortened: as §1
Rattus norvegicus [7] = assay: Potency for induction of GPDH (mitochondrial cytochrome C 3-phosphoglycerate oxidoreductase) was measured 48 hr after single im injection relative to T3 in heart; LM=low maximal response after 2 daily doses of 50 mg/kg; assay type: functional, organism-based; design: dose 50 mg/kg; conditions: filed as partial agonist
Rattus norvegicus [8] = assay: Percent increase in oxygen consumption after seven daily doses of test compound given perorally, with concentration of compound at 0.04 mg/kg; assay type: functional; conditions: route oral; procedure, shortened: as §1
Rattus norvegicus [9] = assay: Potency for induction of GPDH (mitochondrial cytochrome C3-phosphoglycerate oxidoreductase) was measured 48 hours after single intramuscular injection relative to […] in liver; assay type: functional
[10] = tested on: Thyroid hormone receptor (Rattus norvegicus); assay: Binding affinity to thyroid hormone receptor, relative to 3,5,3' triiodothyronine receptor, in isolated nuclei of heart
[11] = Binding affinity to the thyroid hormone receptor was determined in vitro in isolated nuclei of rat liver relative to 3,5,3' triiodothyronine; assay type: tissue-based
Rattus norvegicus [12] = assay: Percent increase in oxygen consumption in dose-mg/Kgfter seven daily doses of test compound given intramuscularly, at a conc of 3.3 mg/kg; assay type: functional; conditions: route intramuscular; procedure, shortened: as §1
Rattus norvegicus [13] = assay: Percent increase in oxygen consumption after seven daily doses in mg/kg increase of test compound given perorally; I=inactive after 2 daily doses of 50 mg/kg; assay type: functional, organism-based; design: dose 50 mg/kg; procedure, shortened: as §1
[14] = Selectivity, ratio between relative ID50 in liver and heart
Procedure, shortened: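 Liver/heart selectivity in rats, calculated as (relative ID50)liver divided by (relative ID50)heart, from in vivo nuclear binding 1 h after intravenous dosing.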

[15] = target: T1, Thyroid hormone receptor beta (Rattus norvegicus); assay: Binding affinity to the receptor was determined in nuclei of liver In vivo 1 hour after intravenous administration relative to T3; assay type: organism-based
[16] = target: T1, Thyroid hormone receptor beta (Rattus norvegicus); assay: Binding affinity to the receptor was determined in isolated nuclei of heart(In vitro) relative to T3
[17] = Partition coefficient at 25 degree Celsius in octanol/aqueous buffer at pH 6.02; assay type: physicochemical
[18] = target: T1, Thyroid hormone receptor beta (Rattus norvegicus); assay: Binding affinity to the receptor was determined in nuclei of heart in vivo 1 hour after intravenous administration relative to 3,5,3' triiodothyronine receptor
[19] = Aqueous solubility at 37 degree Celsius at pH 7.38; assay type: physicochemical
Procedure, shortened: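 Solubility in aqueous medium at 37 °C, pH 7.38; given in units of ×10^5 mol/L.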

Rattus norvegicus [20] = assay: Percent increase in oxygen consumption after seven daily doses of test compound given perorally, with concentration of compound; I=inactive after 2 daily doses of 5o mg/kg; assay type: functional, organism-based; procedure, shortened: as §1
Rattus norvegicus [21] = assay: Percent increase in oxygen consumption after seven daily doses of test compound given intramuscularly, with concentration of compound at 20 mg/kg; assay type: functional; conditions: route intramuscular; procedure, shortened: as §1
Rattus norvegicus [22] = assay: Percent increase in oxygen consumption after seven daily doses of test compound given perorally, with concentration of compound at 5.3 mg/kg; assay type: functional; conditions: route oral; procedure, shortened: as §1
[23] = target: T1, Thyroid hormone receptor beta (Rattus norvegicus); assay: Binding affinity to the receptor was determined in isolated nuclei of liver in vitro relative to 3,5,3' triiodothyronine receptor
Rattus norvegicus [24] = assay: Percent increase in oxygen consumption after seven daily oral doses of 5 mg/kg in euthyroid rats
Rattus norvegicus [25] = assay: Potency for induction of GPDH (mitochondrial cytochrome C3-phosphoglycerate oxidoreductase) was measured relative to T3 in heart; I=inactive after 2 daily doses of 50 mg/kg; assay type: functional, organism-based; design: dose 50 mg/kg
[26] = target: T1, Thyroid hormone receptor beta (Rattus norvegicus); assay: In vivo binding affinity to the receptor was determined in nuclei of heart 1 h after intravenous administration relative to 3,5,3' triiodothyronine receptor
[27] = partition coefficient at 25 degree Celsius in octanol/aqueous buffer at pH 6.02; assay type: physicochemical
Rattus norvegicus [28] = assay: In vivo binding affinity for 3,5,3' triiodothyronine receptor of liver nuclei 1 hour after intravenous administration; assay type: organism-based
Rattus norvegicus [29] = assay: Percent increase in oxygen consumption after seven daily doses of test compound given perorally, with concentration of compound at 5 mg/kg; assay type: functional; conditions: route oral; procedure, shortened: as §1
Rattus norvegicus [30] = assay: Percent increase in oxygen consumption after seven daily doses of test compound given intramuscularly, ata conc of 3.3 mg/kg; assay type: functional; conditions: route intramuscular; procedure, shortened: as §1
Rattus norvegicus [31] = assay: In vivo binding affinity for 3,5,3'' triiodothyronine receptor of heart nuclei 1 hr after intravenous administration; assay type: organism-based
Rattus norvegicus [32] = assay: Potency for induction of GPDH (mitochondrial cytochrome C3-phosphoglycerate oxidoreductase) was measured 48 hours after single intramuscular injection relative to T3 in heart; assay type: functional
Rattus norvegicus [33] = assay: Percent increase in oxygen consumption after seven daily doses of test compound given perorally, with concentration of compound at 0.1 mg/kg; assay type: functional; conditions: route oral; procedure, shortened: as §1
Rattus norvegicus [34] = assay: Percent increase in oxygen consumption after seven daily doses of test compound given intramuscularly, with the concentration of compound at 0.1 mg/kg; assay type: functional; conditions: route intramuscular; procedure, shortened: as §1
Rattus norvegicus [35] = assay: Percent increase in oxygen consumption after seven daily doses of test compound given perorally; I=inactive after 2 daily doses of 50 mg/kg; assay type: functional, organism-based; design: dose 50 mg/kg; procedure, shortened: as §1
Rattus norvegicus [36] = assay: Percent increase in oxygen consumption after seven daily doses of test compound given intramuscularly, at a conc of 3.3 mg/kg; assay type: functional; conditions: route intramuscular; procedure, shortened: as §1

Relative IC50 [1]: 0.083 | Relative IC50 [5]: 0.14
SMILES: Cc1cc(CC(N)C(=O)O)cc(C)c1Oc1ccc(O)c(Cc2ccc(O)nc2)c1 (centres undefined)
Relative ED50 (Rattus norvegicus [2]): 1.1 | Relative ED50 (Rattus norvegicus [3]): inactive | Increase (Rattus norvegicus [4]): 28% | Increase (Rattus norvegicus [6]): 18%

Ratio [14]: 50 | Relative ID50 [15]: 10 | Relative IC50 [16]: 2.7 | Relative IC50 [11]: 2.3 | logD [17]: 1.01 | Relative ID50 [18]: 0.2 | solubility [19]: 10 µM (≈ 6.32 µg/mL)
SMILES: N[C@@H](Cc1cc(I)c(Oc2ccc(O)c(Cc3ccc(O)nc3)c2)c(I)c1)C(=O)O
Increase (Rattus norvegicus [12]): 19% | Relative ED50 (Rattus norvegicus [2]): 1.7 | Relative ED50 (Rattus norvegicus [3]): inactive | Increase (Rattus norvegicus [13]): inactive

Relative IC50 [10]: 10.2 | Relative IC50 [11]: 9.8
SMILES: N[C@@H](Cc1cc(Br)c(Sc2ccc(O)c(Cc3ccc(O)nc3)c2)c(Br)c1)C(=O)O
Relative ED50 (Rattus norvegicus [7]): Partial agonist | Relative ED50 (Rattus norvegicus [9]): 14.5 | Increase (Rattus norvegicus [22]): 16%

logD [27]: 0.7 | Relative IC50 [10]: 1.8 | Relative IC50 [11]: 2 | solubility [19]: 33 µM (≈ 17.8 µg/mL)
SMILES: N[C@@H](Cc1cc(Br)c(Oc2ccc(O)c(Cc3ccc(O)nc3)c2)c(Br)c1)C(=O)O
Relative ED50 (Rattus norvegicus [2]): 6.9 | Relative ED50 (Rattus norvegicus [3]): inactive | Relative ID50 (Rattus norvegicus [28]): 23 | Increase (Rattus norvegicus [29]): 31% | Increase (Rattus norvegicus [30]): 32% | Relative ID50 (Rattus norvegicus [31]): 0.3

Relative IC50 [10]: 19.4 | Relative IC50 [11]: 14.8
SMILES: N[C@@H](Cc1cc(I)c(Sc2ccc(O)c(Cc3ccc(O)nc3)c2)c(I)c1)C(=O)O
Relative ED50 (Rattus norvegicus [2]): 16.6 | Relative ED50 (Rattus norvegicus [3]): inactive | % increase O2 consumption (Rattus norvegicus [35]): inactive | Increase (Rattus norvegicus [36]): 26%

The next lines start with the compound.

SMILES: N[C@@H](Cc1cc(Cl)c(Oc2ccc(O)c(Cc3ccc(O)nn3)c2)c(Cl)c1)C(=O)O
Relative ED50 (Rattus norvegicus [7]): Partial agonist | Increase (Rattus norvegicus [8]): 15% | Relative ED50 (Rattus norvegicus [9]): 25 | Relative IC50 [10]: 0.8 | Relative IC50 [11]: 0.48

SMILES: O=C(O)Cc1cc(Br)c(Oc2ccc(O)c(Cc3ccc(O)nc3)c2)c(Br)c1
Relative ED50 (Rattus norvegicus [2]): 2 | Relative ED50 (Rattus norvegicus [3]): inactive | % increase O2 consumption (Rattus norvegicus [20]): inactive | Increase (Rattus norvegicus [21]): 21% | Relative IC50 [11]: 3

SMILES: O=C(O)CCCc1cc(Br)c(Oc2ccc(O)c(Cc3ccc(O)nc3)c2)c(Br)c1
Relative ED50 (Rattus norvegicus [2]): 0.69 | Relative IC50 [23]: 21.7 | Increase (Rattus norvegicus [24]): 19% | Relative ED50 (Rattus norvegicus [25]): inactive | Relative ID50 [26]: 0.26 | Relative IC50 [11]: 21.7

SMILES: N[C@@H](Cc1cc(Br)c(Oc2ccc(O)c(Cc3ccc(O)nn3)c2)c(Br)c1)C(=O)O
Relative ED50 (Rattus norvegicus [2]): 18 | Relative ED50 (Rattus norvegicus [32]): <0.1 | Increase (Rattus norvegicus [33]): 20% | Relative IC50 [11]: 0.9 | Increase (Rattus norvegicus [34]): 20%

— ChEMBL document CHEMBL1124386, “Selective thyromimetics. Cardiac-sparing thyroid hormone analogues containing 3'-arylmethyl substituents” (J Med Chem, 1989)
